Reference: ChEMBL document CHEMBL5653631, “A Potent and Selective ULK1 Inhibitor Suppresses Autophagy and Sensitizes Cancer Cells to Nutrient Stress” (iScience, 2018)
Each block holds one compound with its values, some of them ahead of it.

Tests used:
[1] = target: Homeodomain-interacting protein kinase 2 (Homo sapiens) (UniProt Q9H2X6); test: Inhibition of human recombinant HIPK2 at 500 nM in presence of ATP by radiometric assay relative to control
[2] = target: Serine/threonine-protein kinase N2 (Homo sapiens) (UniProt Q16513); test: Inhibition of human recombinant PKN2 at 500 nM related to control ULK1
[3] = target: Dual specificity protein kinase CLK2 (Homo sapiens) (UniProt P49760); test: Inhibition of human recombinant CLK2 at 40 nM related to control ULK1
[4] = target: Cyclin-dependent kinase 12 (Homo sapiens) (UniProt Q9NYV4); test: Inhibition of human recombinant CRK7 at 40 nM related to control ULK1
[5] = target: T1, Serine/threonine-protein kinase ULK3 (Homo sapiens) (UniProt Q6PHR2); test: Inhibition of human recombinant ULK3 at 40 nM in presence of ATP by radiometric assay relative to control
T1 sequence (whole entry): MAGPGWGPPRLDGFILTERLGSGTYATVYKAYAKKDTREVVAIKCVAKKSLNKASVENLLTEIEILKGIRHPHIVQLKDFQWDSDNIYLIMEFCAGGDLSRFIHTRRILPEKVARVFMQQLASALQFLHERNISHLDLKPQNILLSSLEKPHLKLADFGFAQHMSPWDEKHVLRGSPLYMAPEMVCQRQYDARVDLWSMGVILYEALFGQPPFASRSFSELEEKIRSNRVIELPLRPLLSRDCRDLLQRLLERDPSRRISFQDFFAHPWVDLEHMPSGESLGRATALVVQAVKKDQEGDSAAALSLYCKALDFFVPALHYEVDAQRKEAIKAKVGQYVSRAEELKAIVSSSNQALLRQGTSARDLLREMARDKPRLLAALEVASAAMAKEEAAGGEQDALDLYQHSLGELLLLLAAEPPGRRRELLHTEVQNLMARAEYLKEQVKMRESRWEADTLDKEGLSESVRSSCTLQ

[6] = target: Transcription initiation factor TFIID subunit 1-like (Homo sapiens) (UniProt Q8IZX4); test: Inhibition of human recombinant TAF1L at 40 nM in presence of ATP by radiometric assay relative to control
[7] = target: T2, Serine/threonine-protein kinase ULK1 (Homo sapiens) (UniProt O75385); test: Inhibition of human recombinant ULK1 at 15 nM in presence of ATP by radiometric assay relative to control
T2 sequence (whole entry): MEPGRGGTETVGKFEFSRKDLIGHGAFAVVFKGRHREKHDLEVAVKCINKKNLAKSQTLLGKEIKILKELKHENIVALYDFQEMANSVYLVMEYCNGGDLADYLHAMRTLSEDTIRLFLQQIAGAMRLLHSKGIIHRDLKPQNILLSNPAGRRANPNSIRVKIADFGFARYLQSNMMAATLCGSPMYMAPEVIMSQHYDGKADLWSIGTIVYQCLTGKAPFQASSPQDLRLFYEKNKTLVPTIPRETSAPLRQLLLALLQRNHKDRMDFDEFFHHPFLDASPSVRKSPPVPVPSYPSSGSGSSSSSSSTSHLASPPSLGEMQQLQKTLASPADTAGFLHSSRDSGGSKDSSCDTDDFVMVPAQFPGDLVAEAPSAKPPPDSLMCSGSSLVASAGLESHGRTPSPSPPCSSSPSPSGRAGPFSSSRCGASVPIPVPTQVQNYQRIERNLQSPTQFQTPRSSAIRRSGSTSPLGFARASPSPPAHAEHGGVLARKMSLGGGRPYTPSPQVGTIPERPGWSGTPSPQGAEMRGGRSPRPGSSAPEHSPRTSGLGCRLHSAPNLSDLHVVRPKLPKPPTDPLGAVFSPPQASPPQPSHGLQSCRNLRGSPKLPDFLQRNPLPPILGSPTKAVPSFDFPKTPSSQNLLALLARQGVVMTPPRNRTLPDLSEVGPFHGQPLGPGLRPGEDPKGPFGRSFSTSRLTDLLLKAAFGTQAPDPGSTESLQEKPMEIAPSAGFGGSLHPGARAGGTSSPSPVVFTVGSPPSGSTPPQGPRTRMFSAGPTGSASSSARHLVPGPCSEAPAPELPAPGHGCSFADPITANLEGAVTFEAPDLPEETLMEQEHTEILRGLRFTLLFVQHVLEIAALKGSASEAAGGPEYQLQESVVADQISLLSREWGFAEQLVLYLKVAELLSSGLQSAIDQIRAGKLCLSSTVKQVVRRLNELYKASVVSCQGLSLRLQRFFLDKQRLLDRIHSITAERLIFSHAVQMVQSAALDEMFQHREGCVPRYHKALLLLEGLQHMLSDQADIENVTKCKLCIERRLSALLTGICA

[8] = target: Death-associated protein kinase 1 (Homo sapiens) (UniProt P53355); test: Inhibition of human recombinant DAPK1 at 15 nM related to control ULK1
[9] = target: G protein-coupled receptor kinase 6 (Homo sapiens) (UniProt P43250); test: Inhibition of human recombinant GPRK6 at 15 nM related to control ULK1
[10] = target: Dual specificity mitogen-activated protein kinase kinase 2 (Homo sapiens) (UniProt P36507); test: Inhibition of human recombinant MAP2K2 at 15 nM in presence of ATP by radiometric assay relative to control
[11] = target: Tyrosine-protein kinase Blk (Homo sapiens) (UniProt P51451); test: Inhibition of human recombinant BLK at 15 nM in presence of ATP by radiometric assay relative to control
Procedure, shortened: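 Part of a radiometric in vitro activity panel of 327 recombinant human kinases. Each kinase was tested in duplicate at one inhibitor concentration. Activity remaining was expressed as a percentage of the vehicle control, and percent inhibition was taken as 100 minus that value.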

[12] = target: T3, Testis-specific serine/threonine-protein kinase 3 (Homo sapiens) (UniProt Q96PN8); test: Inhibition of human recombinant TSSK3 at 15 nM in presence of ATP by radiometric assay relative to control
T3 sequence (whole entry): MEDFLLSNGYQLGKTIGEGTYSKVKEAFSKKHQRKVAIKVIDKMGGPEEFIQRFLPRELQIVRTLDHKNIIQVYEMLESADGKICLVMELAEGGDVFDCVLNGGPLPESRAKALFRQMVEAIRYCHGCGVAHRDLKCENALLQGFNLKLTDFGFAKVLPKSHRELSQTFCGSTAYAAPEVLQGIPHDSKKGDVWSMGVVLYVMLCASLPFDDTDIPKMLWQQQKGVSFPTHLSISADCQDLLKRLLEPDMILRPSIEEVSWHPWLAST

Homeodomain-interacting protein kinase 2 (Homo sapiens), sequence (Q9H2X6 whole entry, looked up): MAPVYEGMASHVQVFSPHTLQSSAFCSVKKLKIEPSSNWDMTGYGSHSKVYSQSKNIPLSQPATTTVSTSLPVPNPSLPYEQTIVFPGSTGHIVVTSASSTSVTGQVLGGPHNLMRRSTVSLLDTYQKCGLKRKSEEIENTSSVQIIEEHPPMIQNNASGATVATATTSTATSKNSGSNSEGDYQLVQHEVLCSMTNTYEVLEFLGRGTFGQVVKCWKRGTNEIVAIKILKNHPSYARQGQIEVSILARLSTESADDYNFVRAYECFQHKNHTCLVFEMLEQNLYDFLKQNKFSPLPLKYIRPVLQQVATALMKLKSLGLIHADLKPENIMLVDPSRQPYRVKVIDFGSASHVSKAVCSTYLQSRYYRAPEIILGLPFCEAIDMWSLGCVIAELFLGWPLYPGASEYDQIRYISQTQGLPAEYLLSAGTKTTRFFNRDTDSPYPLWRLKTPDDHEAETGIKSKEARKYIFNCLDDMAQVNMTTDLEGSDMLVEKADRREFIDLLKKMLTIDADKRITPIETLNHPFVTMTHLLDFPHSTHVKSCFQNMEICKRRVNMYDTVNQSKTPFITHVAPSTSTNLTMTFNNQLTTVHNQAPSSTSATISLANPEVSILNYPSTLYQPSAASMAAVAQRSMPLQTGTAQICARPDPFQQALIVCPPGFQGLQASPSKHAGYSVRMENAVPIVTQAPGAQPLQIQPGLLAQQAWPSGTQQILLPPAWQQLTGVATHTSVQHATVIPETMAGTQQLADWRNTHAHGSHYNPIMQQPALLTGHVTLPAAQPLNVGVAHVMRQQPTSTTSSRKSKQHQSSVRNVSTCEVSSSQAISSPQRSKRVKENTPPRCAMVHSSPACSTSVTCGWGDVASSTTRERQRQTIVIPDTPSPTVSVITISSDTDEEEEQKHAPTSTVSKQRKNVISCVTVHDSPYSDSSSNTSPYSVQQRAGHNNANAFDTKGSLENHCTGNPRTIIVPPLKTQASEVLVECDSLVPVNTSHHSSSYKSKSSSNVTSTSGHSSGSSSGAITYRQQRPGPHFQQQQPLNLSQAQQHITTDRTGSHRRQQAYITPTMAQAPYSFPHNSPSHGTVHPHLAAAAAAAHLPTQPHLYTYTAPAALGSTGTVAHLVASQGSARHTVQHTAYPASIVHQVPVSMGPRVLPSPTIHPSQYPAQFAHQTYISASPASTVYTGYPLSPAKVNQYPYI
Cyclin-dependent kinase 12 (Homo sapiens), sequence (Q9NYV4 whole entry, looked up): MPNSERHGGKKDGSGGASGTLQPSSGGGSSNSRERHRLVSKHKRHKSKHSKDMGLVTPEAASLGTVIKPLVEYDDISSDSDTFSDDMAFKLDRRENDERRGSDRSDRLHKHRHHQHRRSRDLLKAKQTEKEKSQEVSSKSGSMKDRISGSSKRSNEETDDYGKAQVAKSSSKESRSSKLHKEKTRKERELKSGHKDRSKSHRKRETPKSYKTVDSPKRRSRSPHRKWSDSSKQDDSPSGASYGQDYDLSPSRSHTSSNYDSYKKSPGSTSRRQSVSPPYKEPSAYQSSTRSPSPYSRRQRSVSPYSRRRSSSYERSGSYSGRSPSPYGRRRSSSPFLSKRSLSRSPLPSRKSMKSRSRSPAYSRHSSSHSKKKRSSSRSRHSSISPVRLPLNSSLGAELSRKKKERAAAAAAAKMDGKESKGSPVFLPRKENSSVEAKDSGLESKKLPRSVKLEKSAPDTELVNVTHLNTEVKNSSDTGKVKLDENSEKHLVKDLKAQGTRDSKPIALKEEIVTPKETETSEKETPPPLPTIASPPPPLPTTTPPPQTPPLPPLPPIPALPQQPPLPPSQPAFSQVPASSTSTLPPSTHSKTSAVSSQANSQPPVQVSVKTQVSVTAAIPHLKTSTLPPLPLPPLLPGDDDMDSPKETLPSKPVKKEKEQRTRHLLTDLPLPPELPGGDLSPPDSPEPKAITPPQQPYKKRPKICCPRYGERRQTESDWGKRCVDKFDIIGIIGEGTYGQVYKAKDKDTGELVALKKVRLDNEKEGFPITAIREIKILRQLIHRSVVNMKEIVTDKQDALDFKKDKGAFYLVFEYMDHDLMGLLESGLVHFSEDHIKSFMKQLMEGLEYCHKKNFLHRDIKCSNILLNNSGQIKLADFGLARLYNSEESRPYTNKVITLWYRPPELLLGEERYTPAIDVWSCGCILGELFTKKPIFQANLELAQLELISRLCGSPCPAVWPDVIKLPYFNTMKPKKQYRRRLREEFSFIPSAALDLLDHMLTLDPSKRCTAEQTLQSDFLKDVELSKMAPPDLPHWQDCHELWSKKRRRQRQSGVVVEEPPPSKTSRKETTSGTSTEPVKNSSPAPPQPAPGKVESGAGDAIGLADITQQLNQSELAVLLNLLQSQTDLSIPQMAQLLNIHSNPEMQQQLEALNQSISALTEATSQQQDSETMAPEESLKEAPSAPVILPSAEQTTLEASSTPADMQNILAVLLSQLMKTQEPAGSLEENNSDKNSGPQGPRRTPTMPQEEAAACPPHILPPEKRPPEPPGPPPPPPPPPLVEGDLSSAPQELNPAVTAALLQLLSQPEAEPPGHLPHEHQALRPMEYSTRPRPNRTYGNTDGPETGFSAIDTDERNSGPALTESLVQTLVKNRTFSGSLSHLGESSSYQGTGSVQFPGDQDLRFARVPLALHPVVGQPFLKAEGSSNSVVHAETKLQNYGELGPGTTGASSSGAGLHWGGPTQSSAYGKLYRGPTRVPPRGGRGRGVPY
Tyrosine-protein kinase Blk (Homo sapiens), sequence (P51451 2-505 limits assumed): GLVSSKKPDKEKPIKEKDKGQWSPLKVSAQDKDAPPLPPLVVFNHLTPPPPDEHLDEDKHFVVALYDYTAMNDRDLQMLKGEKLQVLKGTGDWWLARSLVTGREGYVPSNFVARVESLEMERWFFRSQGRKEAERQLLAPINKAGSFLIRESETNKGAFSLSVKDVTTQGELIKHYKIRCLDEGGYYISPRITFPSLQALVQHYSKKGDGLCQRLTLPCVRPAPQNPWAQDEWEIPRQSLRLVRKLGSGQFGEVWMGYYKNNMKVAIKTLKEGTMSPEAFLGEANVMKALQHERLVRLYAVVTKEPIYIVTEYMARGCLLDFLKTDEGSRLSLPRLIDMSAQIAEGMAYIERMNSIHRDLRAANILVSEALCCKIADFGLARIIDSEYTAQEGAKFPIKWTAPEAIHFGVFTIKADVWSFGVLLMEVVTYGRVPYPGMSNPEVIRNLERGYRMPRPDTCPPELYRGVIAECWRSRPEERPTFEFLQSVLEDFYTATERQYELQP
Serine/threonine-protein kinase N2 (Homo sapiens), sequence (Q16513 whole entry, looked up): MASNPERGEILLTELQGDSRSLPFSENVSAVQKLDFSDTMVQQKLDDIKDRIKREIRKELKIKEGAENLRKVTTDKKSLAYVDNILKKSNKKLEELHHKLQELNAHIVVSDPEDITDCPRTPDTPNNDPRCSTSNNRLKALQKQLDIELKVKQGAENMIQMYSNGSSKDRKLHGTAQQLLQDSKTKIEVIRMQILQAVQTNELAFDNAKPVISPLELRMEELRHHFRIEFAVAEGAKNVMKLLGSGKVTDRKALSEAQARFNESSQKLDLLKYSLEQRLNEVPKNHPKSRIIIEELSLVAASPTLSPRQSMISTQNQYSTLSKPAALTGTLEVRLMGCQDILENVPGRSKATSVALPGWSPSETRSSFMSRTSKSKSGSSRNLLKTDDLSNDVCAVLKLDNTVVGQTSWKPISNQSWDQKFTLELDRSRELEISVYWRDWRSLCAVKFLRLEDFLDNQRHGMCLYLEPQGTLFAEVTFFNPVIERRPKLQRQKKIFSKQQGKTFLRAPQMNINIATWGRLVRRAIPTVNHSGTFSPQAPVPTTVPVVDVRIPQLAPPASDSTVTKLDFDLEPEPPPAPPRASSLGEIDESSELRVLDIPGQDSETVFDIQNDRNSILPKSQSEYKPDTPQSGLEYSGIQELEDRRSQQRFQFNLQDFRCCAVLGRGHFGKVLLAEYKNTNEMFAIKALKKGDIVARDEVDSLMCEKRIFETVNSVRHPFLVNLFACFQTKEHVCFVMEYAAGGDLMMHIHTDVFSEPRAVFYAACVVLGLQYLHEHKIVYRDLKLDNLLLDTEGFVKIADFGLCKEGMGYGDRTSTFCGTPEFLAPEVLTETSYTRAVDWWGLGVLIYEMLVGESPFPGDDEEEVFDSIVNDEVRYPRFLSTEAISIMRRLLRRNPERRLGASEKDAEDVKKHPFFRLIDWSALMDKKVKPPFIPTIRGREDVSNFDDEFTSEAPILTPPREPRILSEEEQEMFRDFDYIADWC
G protein-coupled receptor kinase 6 (Homo sapiens), sequence (P43250 whole entry, looked up): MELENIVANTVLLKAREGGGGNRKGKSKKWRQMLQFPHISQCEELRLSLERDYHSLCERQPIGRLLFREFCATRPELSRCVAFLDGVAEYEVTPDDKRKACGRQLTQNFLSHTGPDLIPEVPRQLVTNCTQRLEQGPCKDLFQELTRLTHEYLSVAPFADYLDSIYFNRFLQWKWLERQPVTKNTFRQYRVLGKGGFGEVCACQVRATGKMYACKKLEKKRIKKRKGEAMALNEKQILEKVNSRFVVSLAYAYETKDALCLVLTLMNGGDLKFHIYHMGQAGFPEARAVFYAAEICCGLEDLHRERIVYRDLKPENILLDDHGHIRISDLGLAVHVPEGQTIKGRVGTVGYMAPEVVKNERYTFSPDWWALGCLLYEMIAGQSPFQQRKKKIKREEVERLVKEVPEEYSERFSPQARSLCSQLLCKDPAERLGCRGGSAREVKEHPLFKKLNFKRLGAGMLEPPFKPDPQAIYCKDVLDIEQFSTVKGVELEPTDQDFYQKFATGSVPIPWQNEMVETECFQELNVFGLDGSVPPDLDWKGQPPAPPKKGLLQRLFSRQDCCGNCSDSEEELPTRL

inhibition [1]: 0%
fold change (FC) [2]: 0
SMILES: CNC(=O)c1ccccc1Oc1nc(Nc2cc(OC)c(OC)c(OC)c2)ncc1Br

fold change (FC) [3]: 0.26
fold change (FC) [4]: 0.1
inhibition [5]: 5%
inhibition [6]: 47%
SMILES: O=C(N[C@@H](C1CC1)C(F)(F)F)c1cc(-c2cnn3cc(-c4ccc(F)cc4)cnc23)cs1

inhibition [7]: 88%
fold change (FC) [9]: 0
inhibition [10]: 0%
inhibition [11]: 10%
inhibition [12]: 14%
SMILES: CC(C)[C@H](NC(=O)c1cc(-c2cnn3cc(-c4ccc(OCCN5CCCCC5)cc4)cnc23)cs1)C(F)(F)F
fold change (FC) [8]: 0.05
